Screening results deposited in PubChem by several laboratories.
The list is not random: actives were taken first. Their share in the collection is about 3.7%.
m-calpain inh = calpain II (pig) inhibition. purified calpain II, fluorogenic peptide substrate, 30 min. inhibition, % at 16 µM. 0.37% of 220,000 active;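 active = inhibition above about 50%, limit read from the data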
MDM2 E3 inh = blocks human Mdm2 ubiquitin ligase activity. AID 1230. Q00987. signal enhancement, % at 5 µM. cell-based MDM2 ubiquitination luciferase reporter, 2 h; 0 = plate control, 100 = twice control, blank-subtracted. 0.11% of 210,000 active;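 active = signal enhancement of 30% or more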;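 note: luminescence tracks abundance of the self-degrading MDM2-luciferase fusion protein; higher signal means inhibition of MDM2 E3 ligase activity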
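Material: Stable MDM2–luciferase fusion reporter cells | Amount: 2000 cells seeded into each well | Dosing: One concentration, 5 µM, with 0.2% DMSO | Incubation: 4 h cell settling then 2 h compound exposure, 37 °C | Measured by: Luciferase luminescence | Read-out basis: % enhancement relative to plate controls after blank subtraction | Benchmarks: Control and blank well means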
ROMK primary = human ROMK K+ channel modulation, primary screen; Tet-inducible ROMK, thallium flux fluorescence; actives lie on both sides; B-score at 10 µM; 2% of 130,000 active;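 active = signal ratio slope over the read window, or its plate-corrected B-score, at least 3 SD from the plate mean, either direction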;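 note: B-score of the F/F0 ratio slope over 7 to 12 s after thallium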
Arbovirus anti = blocks arbovirus infection | arbovirus infection cell-based antiviral screen | inhibition, % at 10 µM | 0.37% of 200,000 active; in the data active = inhibition above about 30%
PKD1 kinase inh = inhibitors of human PKD1 kinase; Q15139; PKD1 kinase fluorescence polarization assay; inhibition, % (no concentration beside the values); 0.056% of 200,000 active; in the data active = inhibition above about 50%
Cl transport mod = modulates chloride dependent transport by human KCC2 | KCC2 cells, thallium flux FluoZin-2 fluorescence | 2.2% of 190,000 active | B-score of Tl+ flux slope (higher = more flux/activation; lower = inhibition) at 10 µM | Q9H2X9;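 active = thallium flux slope and its plate-corrected score both differing from the plate sample mean at a set confidence after two filtering rounds, in either direction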;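 note: slope of fluorescence scaled to starting intensity during 10 to 20 s after thallium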
Target sequence (Q9H2X9 whole entry, looked up): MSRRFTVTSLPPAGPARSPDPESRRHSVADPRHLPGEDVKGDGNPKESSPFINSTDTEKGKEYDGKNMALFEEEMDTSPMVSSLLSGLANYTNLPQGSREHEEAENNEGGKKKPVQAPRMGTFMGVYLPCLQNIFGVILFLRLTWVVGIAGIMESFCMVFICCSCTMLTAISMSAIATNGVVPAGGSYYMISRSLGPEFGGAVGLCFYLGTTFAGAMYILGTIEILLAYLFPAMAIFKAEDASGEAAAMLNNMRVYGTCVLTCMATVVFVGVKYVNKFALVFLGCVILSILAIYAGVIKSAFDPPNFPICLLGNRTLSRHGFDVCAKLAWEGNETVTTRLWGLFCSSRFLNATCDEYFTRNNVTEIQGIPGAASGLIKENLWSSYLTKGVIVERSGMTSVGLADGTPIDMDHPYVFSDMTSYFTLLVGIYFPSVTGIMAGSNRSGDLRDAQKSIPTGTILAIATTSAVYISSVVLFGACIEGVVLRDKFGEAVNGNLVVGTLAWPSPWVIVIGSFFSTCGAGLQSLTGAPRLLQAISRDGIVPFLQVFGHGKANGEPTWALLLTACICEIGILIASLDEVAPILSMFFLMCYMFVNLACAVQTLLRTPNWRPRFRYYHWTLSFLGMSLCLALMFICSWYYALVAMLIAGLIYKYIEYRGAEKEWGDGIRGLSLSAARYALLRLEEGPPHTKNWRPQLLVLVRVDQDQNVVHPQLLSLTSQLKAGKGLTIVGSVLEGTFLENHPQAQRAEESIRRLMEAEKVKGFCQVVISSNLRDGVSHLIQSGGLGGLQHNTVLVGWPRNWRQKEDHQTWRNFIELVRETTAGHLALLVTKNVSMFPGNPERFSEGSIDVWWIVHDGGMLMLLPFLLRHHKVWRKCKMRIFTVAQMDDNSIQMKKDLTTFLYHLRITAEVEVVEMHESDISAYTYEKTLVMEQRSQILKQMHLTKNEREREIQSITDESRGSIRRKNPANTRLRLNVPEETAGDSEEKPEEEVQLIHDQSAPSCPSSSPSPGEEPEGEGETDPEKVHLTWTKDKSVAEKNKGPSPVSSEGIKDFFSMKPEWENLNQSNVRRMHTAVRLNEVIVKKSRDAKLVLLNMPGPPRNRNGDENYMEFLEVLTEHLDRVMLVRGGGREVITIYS
* marks the source's active call; other numbers are inactive results; i = inactive; x = not tested or not shown.

SMILES | m-calpain inh | MDM2 E3 inh | ROMK primary | Arbovirus anti | PKD1 kinase inh | Cl transport mod
COc1ccc(N=C2CC(C)(C)CC(=O)/C2=C(/O)c2ccccc2)cc1 | 0 | -15 | -0.04 | 5 | 1 | -0.77
COc1ccc(NC(=O)CN2CCN(c3nc(-c4ccc(F)cc4)cs3)CC2)c(OC)c1 | 56* | -8 | 0.045 | 15 | 2 | -0.19
Cc1ccc2cc(/C=C3\N=C(c4ccccc4)OC3=O)c(N3CCOCC3)nc2c1 | -63 | -12 | -5.9* | -6 | 5 | x
CCn1nc([N+](=O)[O-])c(C(C#N)c2nc3cc(C(F)(F)F)ccc3s2)c(Cl)c1=O (stereo unspecified) | -14 | -19 | -5* | -44 | 3 | -5.7*
Cc1ccc(C)c(/C(O)=C2\C(=O)C(=O)N(CCCn3ccnc3)C2c2cccnc2)c1 (stereo unspecified) | 3 | -3 | x | 0 | -4 | 1.5
CCn1c(SCC(=O)Nc2cc(C)on2)nc2sc3c(c2c1=O)CCCC3 | -54 | x | x | -19 | 0 | 2.1
CCOC(=O)c1cnn(-c2ccccc2)c1-n1cccc1C(=O)C(=O)N(C)C | 4 | -7 | 0.94 | 2 | -5 | -0.25
COc1cccc(N2CC(C(=O)Nc3nnc(SCc4cccnc4)s3)CC2=O)c1 (stereo unspecified) | -37 | -19 | 0.48 | 5 | 10 | -1
CN1/C(=C\C(=O)CN2C(=O)NC3(CCCCCC3)C2=O)C(C)(C)c2ccccc21 | -266 | -2 | -2.8* | 3 | -3 | -3.6*
Cc1cc(NC(=O)CSc2nc3sc4c(c3c(=O)n2C)CCCC4)no1 | 52* | 5 | x | 5 | -11 | 0.81
CCOc1ncccc1C(=O)OCC(=O)NCCc1ccccc1 | -8 | 2 | 0.022 | -1 | -5 | 0.38
CCOC(=O)CN=C/C(C(=O)Nc1nccs1)=C(/C)O | -17 | -9 | 0.25 | 8 | 0 | -0.84
O=C(C[n+]1cc(-c2ccccc2)n2c1CCCCC2)c1ccc(Cl)cc1 | 23 | -17 | x | -1 | -3 | -0.48
CN(C)S(=O)(=O)c1cc(NC(=O)c2cc(=O)[nH]c3ccccc23)ccc1Cl | -17 | -9 | 0.68 | 3 | -10 | 0.88
O=S(=O)(c1ccc(Cl)cc1)N1CCN(S(=O)(=O)N2CCCCCC2)CC1 | -12 | 0 | -0.73 | -5 | 3 | 0.66
CCCN(C#N)c1nc(NCC)nc(NC(C)C)n1 | 52* | -27 | -0.61 | -3 | -10 | x
Cc1nn(-c2ccccc2)c(N)c1-c1ccccc1 | -16 | -22 | 0.41 | -5 | -4 | -0.34
COc1ccc(NC(=O)Nc2ccc(C)cc2OC(F)F)cc1OC | 53* | 5 | x | 1 | -3 | x
S=c1[nH]nc(-c2cc3ccccc3o2)n1Cc1ccccc1 | i | -2 | -0.83 | 10 | -16 | 28*
CC1CCCC(NC(=S)NC(=O)c2ccccc2Br)C1C (stereo unspecified) | -4 | -18 | 0.073 | -12 | -15 | 23*
O=C(CSCc1ccc(Br)cc1)N=Nc1c(O)[nH]c2ccccc12 | 12 | -5 | x | 14 | 5 | 10*
Cc1ccc(NC(=O)/C(=C/C=C/c2ccccc2)NC(=O)c2ccccc2)cc1 | -24 | -4 | x | 30* | 0 | -3.4
CC1=CC2=NC(=O)/C(=C\c3cccn3CCOc3cc(C)cc(C)c3)C(=N)N2O1 | 88* | -30 | -0.58 | -5 | -10 | -0.72
CC(C)c1cc(C(=O)Nc2ccc3c(c2)OCO3)no1 | 3 | -23 | x | -15 | -6 | 0.85
CCN(C(=O)CSc1nnc2nc(C)cc(C)n12)c1ccccc1 | -1 | -9 | -0.48 | 0 | 2 | 0.12
SMILES | m-calpain inh | MDM2 E3 inh | ROMK primary | Arbovirus anti | PKD1 kinase inh | Cl transport mod
Cc1cccc(Cn2c(=O)n(Cc3ccco3)c(=O)c3ccccc32)c1 | 55* | -12 | -1.3 | 2 | 0 | -1
CCc1ccc(NC(=O)c2noc(C(C)C)c2[N+](=O)[O-])cc1 | 46 | -21 | -0.41 | 1 | 1 | -2.1
Oc1ccc(/C=N/NC(=S)NC2CC3CCC2C3)cc1 (stereo unspecified) | 44 | 1 | x | x | x | 0.44
CCN(CC)CCn1c(=S)[nH]c2cc(Cl)ccc2c1=O | -14 | -9 | x | 6 | -1 | 25*
COc1cc2oc3ccccc3c2cc1N(CC(=O)N1CCCCC1)S(=O)(=O)c1ccc(C)cc1 | -58 | -3 | -4.9* | -7 | 9 | 0.23
COCCCNC(=S)NNC(=O)c1ccc(S(=O)(=O)N2CCC(C)CC2)cc1 | -11 | 2 | 0.074 | 11 | -6 | -1.2
C/C(=N\NC(N)=O)c1ccc(Cl)s1 | -3 | -5 | x | x | x | -0.86
Cc1c(O)c2c3c(cccc3c1O)C(=O)N(c1ccccc1)C2=O | 18 | -2 | x | 35* | -3 | i
CCCCCCCCCCCCCCCC[n+]1ccc(C(N)=O)cc1 | 72* | -12 | -0.44 | -38 | -6 | 2
CC(=O)c1ccc(NC(=O)c2noc(C(C)C)c2[N+](=O)[O-])cc1 | 95* | 10 | 1 | 8 | 0 | -0.35
Cc1cc(C(=O)N/N=C/c2ccccc2Br)no1 | -14 | 5 | 3.1* | -5 | -4 | 0.16
COc1cc(C2C(C#N)=C(C)NC3=C2C(=O)c2ccccc23)cc(OC)c1OC (stereo unspecified) | -42 | -5 | 3.2* | -2 | -7 | x
O=c1[nH]c(=O)n(C2CCCCCC2)c(O)c1C=NCc1ccc(F)cc1 | -9 | -18 | x | 4 | -5 | -1
COc1cc2c(C(=O)O)c(C)n(CC(C)C)c2c2ccccc12 | -248 | -7 | x | 54* | -2 | 0.28
CCOC(=O)c1sc(=S)n(-c2ccccc2)c1N | -1 | 13 | x | -5 | -8 | -0.012
CCOc1ccc(CC(=O)OCn2nnc3ccccc3c2=O)cc1 | 66* | -1 | 1.3 | 13 | -3 | -0.84
C=CCn1c(SCN2C(=O)c3ccccc3C2=O)nc2ccc(Cl)cc2c1=O | 26 | -14 | -1 | 6 | -5 | 42*
CN(C)CCCNCC(=O)Nc1ccccc1N1CCOCC1 | 7 | -19 | 0.84 | 10 | 3 | 1.2
Nc1ccc(SCc2nc3cccc4c3n2CCC4)cc1 | 14 | -13 | -0.54 | x | x | 0.3
CC(=O)Nc1ccc(C(=O)Nc2nc(-c3ccccn3)cs2)cc1 | -2 | -4 | 1.5 | 34* | 1 | 0.045
O=C1C2CC=CCC2C(=O)N1c1n[nH]c(-c2ccccc2)n1 (stereo unspecified) | 25 | -8 | 0.12 | 10 | -3 | x
CCC[N+](CC#Cc1ccccc1)(CCC)CC(=O)OC | -7 | -1 | 0.26 | 6 | -6 | 0.57
C/C(=N\NC(=O)OC(C)(C)C)c1ccccc1Br | -23 | 1 | -0.25 | -6 | -7 | -0.29
CCOc1ccc(S(=O)(=O)N2CCCCC2)c(C)c1C | 57* | -12 | -0.13 | -1 | -8 | -1.5
COc1ccc(C(=O)N2CCN(C(=O)Cc3ccccc3)CC2)cc1 | 22 | x | 0.071 | 1 | 6 | -0.19
Cc1nc(N2CCN(Cc3ccc4c(c3)OCO4)CC2)nc2c1C(=O)CC(c1ccco1)C2 (stereo unspecified) | 67* | -7 | x | 17 | 2 | -0.01
COc1cccc(CNc2ccc(F)c([N+](=O)[O-])c2)c1O | 84* | -5 | -1.2 | -1 | -2 | 0.15
